Drawing on ChEMBL document CHEMBL1135185, “Synthesis and PTP1B inhibition of 1,2-naphthoquinone derivatives as potent anti-diabetic agents” (Bioorg Med Chem Lett, 2002), this text covers IC50 and Reduction for one compound.

SMILES strings stand for the structures. pIC50: −log10 of the molar value. Activity calls are given as the source filed them. The calls are words filed in the database; no cut-off is given here.

The target in assay [1] is T1, Tyrosine-protein phosphatase non-receptor type 1 (Homo sapiens, UniProt P18031).
T1 sequence (P18031 whole entry): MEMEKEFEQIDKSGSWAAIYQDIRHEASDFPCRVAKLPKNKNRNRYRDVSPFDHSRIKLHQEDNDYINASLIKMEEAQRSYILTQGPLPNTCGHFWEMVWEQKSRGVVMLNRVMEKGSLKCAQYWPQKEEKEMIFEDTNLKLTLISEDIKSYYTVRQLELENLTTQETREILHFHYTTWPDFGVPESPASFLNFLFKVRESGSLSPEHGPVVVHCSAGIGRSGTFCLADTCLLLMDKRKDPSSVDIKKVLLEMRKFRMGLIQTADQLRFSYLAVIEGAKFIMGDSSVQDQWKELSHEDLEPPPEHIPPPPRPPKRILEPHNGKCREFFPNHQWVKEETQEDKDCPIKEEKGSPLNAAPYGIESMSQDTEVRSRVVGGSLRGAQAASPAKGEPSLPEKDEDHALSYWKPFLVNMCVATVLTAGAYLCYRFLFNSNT
Briefly: Inhibition of human Protein-tyrosine phosphatase 1B (PTP1B) using fluorescein diphosphate (FDP). The procedure, abridged:
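Recombinant human PTP1B enzyme, fluorescein diphosphate (FDP) as substrate. Enzyme activity was followed by fluorescence measurement. IC50 values were obtained by direct regression curve analysis.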

The test system of a further assay is Mus musculus. Briefly: In vivo test to determine the ability to reduce plasma glucose levels in ob/ob mice at oral dose of 25 mg/kg/day for 5 days; Active. In kind it is functional, organism-based.

For the compound `CC(C)(C)OC(=O)COc1ccc(CC2=C(n3ccc4ccccc43)c3ccccc3C(=O)C2=O)cc1`, the pIC50 (commonly −log10 of the IC50, conventionally taken in molar units) in assay [1] was 6.19. Besides, the Reduction result with Mus musculus was “Active”.
